The sample as a whole holds a higher share of hits than the screen did.
Jurkat NFkB inh: inhibitors of induced NF-kB luciferase reporter, primary screen, TCR NF-kB activation inhibitor project, cell-based, luminescence, uHTS | inhibition, % at 4 µM | Jurkat, PMA/ionomycin-induced NF-kB luciferase reporter | 0.53% of 330,000 active; in the data active = inhibition above about 50%
CHOP inh: inhibitors of CHOP promoter induction, primary screen, cell-based, unfolded protein response, luciferase reporter; 3.8% of 220,000 active; inhibition, % at 10 µM; CHO-K1 CHOP-promoter luciferase, tunicamycin-induced, 15-18 h; AID 2732, 2010;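 active = compounds that reduced the stress-induced luciferase reporter signal by more than about 70% of percent inhibition, limit read from the data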
697 NFkB inh: inhibitors of PMA/ionomycin-induced NF-kB reporter, 697 cells, primary screen, B-cell NF-kB inhibitor project, cell-based, luminescence, uHTS; 0.33% of 330,000 active; inhibition, % at 4 µM; AID 435022, 2010; 697 B-cell NF-kB luciferase reporter, 16 h; in the data active = inhibition above about 35%
UPR CHOP act: activators of apoptotic CHOP UPR arm, primary screen, cell-based, CHO-CHOP luciferase reporter, luminescence, uHTS. UPR activation; percent of tunicamycin response over DMSO baseline. activation, % at 10 µM. 0.34% of 330,000 active;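 active = at 10 µM dose, activation of 40% or more, normalized to positive control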
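assay system = CHO CHOP reporter cells | amount = 500 CHO-CHOP cells per well | buffer or medium = F12 with 10% FBS | incubation = 16-18 h cell attachment, then 6 h compound exposure, 37 °C | detection = luminescence read with Steady-Glo | read-out = percent activation relative to tunicamycin control | controls = tunicamycin high control, DMSO low control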
UPR XBP1 act: activators of adaptive XBP1 UPR arm, primary screen, cell-based, CHO-XBP1 luciferase reporter, luminescence, uHTS. AID 463104, 2010. 0.33% of 330,000 active. activation, % at 20 µM. IRE1-XBP1 UPR activation; percent of tunicamycin response, DMSO as zero;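 active = versus positive control, 20 µM dose yields 30% or more activation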
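Signal: luciferase luminescence; Assay system: CHO-XBP1 luciferase reporter cells; Amount: one thousand reporter cells per well; Dosing: 20 µM single concentration, DMSO 1%; Benchmarks: high control tunicamycin 10 µg/mL final, low control DMSO vehicle only; Schedule: 6 h compound exposure at 37 °C, 5% CO2; Evaluation: percent activation relative to tunicamycin reference.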
Of the large screens only hits and unclear results are named; the others gave an inactive call.

C(=N\Nc1nc2ccccc2[nH]1)/c1ccc2c(c1)OCCO2	none
Oc1c(N=NC(=S)Nc2ccccc2F)c2ccccc2n1Cc1ccccc1Cl	none
COc1cccc(-c2nc(C(N)=O)c3[nH]c(=O)n(-c4cccc(Cl)c4)c3n2)c1OC	none
COc1ccc(-c2nnc(NC(=O)c3ccc(S(=O)(=O)N4CCc5ccccc5C4)cc3)o2)cc1	CHOP inh 71
O=C(NCc1ccccc1)N1CCC(Cc2ccccc2)CC1	none (no result: CHOP inh)
O=C1c2cccc3cccc(c23)C(=O)N1CCN1CCN(C(=S)Nc2ccc(F)cc2)CC1	UPR CHOP act 43
O=C(N/N=C/c1ccc(Cl)cc1Cl)C1CCN(c2ncc(C(F)(F)F)cc2Cl)CC1	CHOP inh 96.0 (no result: Jurkat NFkB inh, 697 NFkB inh, UPR CHOP act, UPR XBP1 act)
O=C(NC(NC(=S)Nc1c(Cl)cc(Cl)cc1Cl)C(Cl)(Cl)Cl)OCc1ccccc1 (configuration not stated)	CHOP inh 88.3
Cc1cc(O)c(C(=O)Nc2cccc(Cl)c2)c(=O)n1C	none (no result: CHOP inh)
Cc1cccc(CCNC(=O)c2cc(=O)[nH]c3ccc(Br)cc23)c1	CHOP inh 73
COc1ccccc1C(=O)NCCC(=O)Nc1nc2ccccc2[nH]1	none (no result: CHOP inh)
O=c1c2ccc(Cl)cc2nc(-c2cccc(C(F)(F)F)c2)n1O	CHOP inh 74
CS(=O)(=O)N(CC(O)CON=C1c2ccccc2-c2ccccc21)c1ccc(F)cc1 (configuration not stated)	CHOP inh 73
O=C(NC1CCCCC1)C(c1ccc(F)cc1)N(CCN1CCOCC1)C(=O)c1ccc(-c2ccccc2)[nH]1 (configuration not stated)	CHOP inh 73
CCOc1ccccc1OCCC(=O)OCC(=O)Nc1c(C)cc(C)cc1C	none (no result: CHOP inh)
CCNC(=O)N(CCOC)CC1CCCN(C2Cc3ccccc3C2)C1 (configuration not stated)	none (no result: CHOP inh)
CN(C(=O)C1CCC(=O)N(C2CC2)C1)C1CCCCC1 (configuration not stated)	none (no result: CHOP inh)
COc1ccc(CCN(C(=O)C(F)(F)F)C(C(=O)NC2CCCCC2)c2ccc(C)s2)cc1 (configuration not stated)	CHOP inh 87.4
COc1ccc(-n2c3c(c(=O)[nH]c2=O)C(NS(=O)(=O)c2ccc(Cl)cc2)(C(F)(F)F)C(=O)N3)cc1 (configuration not stated)	none
CC1CCCCN1C(=O)CSc1nnc(-c2ccccc2O)o1 (configuration not stated)	none (no result: CHOP inh)
COc1ccc(/C=C(/NC(=O)c2ccco2)C(=O)N2CCc3ccccc32)cc1OC	none
COC1=C(N)C(=O)c2nc(-c3nc(C(=O)O)c(C)c(-c4ccc(OC)c(OC)c4O)c3N)ccc2C1=O	CHOP inh 81
Cc1ccc2c(c1)N=C(c1ccc(F)cc1)CO2	CHOP inh 78.5
CN(CC(=O)Nc1ccc(OC(F)(F)F)cc1)C(=O)Cn1c(=O)cnc2ccccc21	none (no result: CHOP inh)
NS(=O)(=O)c1ccc(CCNC(=O)c2cc([N+](=O)[O-])ccc2N2CCOCC2)cc1	none (no result: CHOP inh)
O=C(Nc1ccc(Cl)cc1)Nc1nc(-c2sccc2Br)cs1	none
CC1CCCCC1NC(=O)CCCn1c(=S)[nH]c2ccccc2c1=O (configuration not stated)	none
Cc1ccccc1Cn1c(=O)n(-c2ccccc2)c(=O)c2ccc(C(=O)NCc3ccco3)cc21	CHOP inh 81.1
Cc1cccc(OCc2cc(-c3ccccc3)no2)c1C	none (no result: CHOP inh)
Cc1cc(/C=N/Nc2nc(N)ncc2[N+](=O)[O-])c(C)n1-c1ccccc1F	CHOP inh 80
CN(C)CCOC(=O)C12CC3(C)CC(C)(CC(C)(C3)C1)C2	CHOP inh 94.0
Cc1ccccc1Nc1c([N+](=O)[O-])ccc2c1=NC1(CCCCC1)N=2	CHOP inh 76
Cc1nc2ccc3nc(NC(=O)c4ccco4)sc3c2s1	none (no result: CHOP inh)
COc1cc(NS(=O)(=O)c2ccc(NC(=O)Cc3ccccc3)cc2)nc(OC)n1	none (no result: CHOP inh)
O=C(CCC(=O)NC1CCCCC1)Nc1cccnc1	none (no result: CHOP inh)
COc1ccc(CCn2c(O)c(C=Nc3cccc(F)c3)c(=O)[nH]c2=O)cc1OC	CHOP inh 80
CCN(CC)S(=O)(=O)c1ccc(N2CCOCC2)c(NC(=O)C2CCCO2)c1 (configuration not stated)	none
COC(=O)c1c(NC(=O)c2nn(C)cc2Cl)sc2c1CCCC2	CHOP inh 74
Nc1ccn(CC(=O)N[C@H](CO)Cc2c[nH]c3ccccc23)c(=O)n1	none (no result: CHOP inh)
Cc1cccc(N(CC(O)CON=C2c3ccccc3-c3ccccc32)S(C)(=O)=O)c1 (configuration not stated)	CHOP inh 70
O=C(Nc1ccc2c(c1)OCO2)c1noc2c1CCCC2	none (no result: CHOP inh)
Cc1cccc(N/C=C/C(=O)c2ccc(Cl)cc2)c1	none (no result: CHOP inh)
CC(C)c1nc(Cl)c(C#N)c2c1CCCC2	CHOP inh 85
Oc1ccc(-c2nccc(-c3ccc(Cl)cc3)n2)cc1	none
CC(C)(C)Nc1nc(SCc2ccccc2)nc(N2CCOCC2)n1	CHOP inh 74
CC1CC(C)CN(S(=O)(=O)CC23CCC(CC2=O)C3(C)C)C1 (configuration not stated)	none (no result: CHOP inh)
COc1ccc(-c2nn(-c3ccccc3)cc2C(=O)NCC2CCCO2)cc1 (configuration not stated)	none (no result: CHOP inh)
O=S(=O)(c1cc(Cl)cc(Cl)c1)N1CCCC1c1nc2ccccc2s1 (configuration not stated)	CHOP inh 70
CC(=O)NC(C)c1ccc(C(=O)CSc2nnc(C3CC3)n2C2CC2)cc1 (configuration not stated)	none (no result: CHOP inh)
CCNc1nc(N2CCOCC2)nc(N(c2ccccc2)c2ccccc2)n1	CHOP inh 72
CCCn1c(SCC(=O)Nc2ccc3c(c2)OCCO3)n[nH]c1=O	none (no result: CHOP inh)
C=CCN1CCN(C(=O)c2cc3c(s2)CCCC3)CC1	none (no result: CHOP inh)
C/C(=N\Nc1ccc(F)cc1F)c1ccc(Br)s1	CHOP inh 71.3
COC(=O)c1cc(S(=O)(=O)NCC2CCN(CCc3ccc(OC)cc3)CC2)c[nH]1	none (no result: CHOP inh)
CC(=O)Nc1ccc2c(c1)CCc1ccccc1-2	none (no result: CHOP inh)
COc1ccccc1-c1cc(C(F)(F)F)nc(N2CCOCC2)n1	CHOP inh 72.4
CCN(CC(=O)Nc1ccccc1C(F)(F)F)C(=O)c1ccc(N2CCCC2=O)cc1	none (no result: CHOP inh)

Source: PubChem (several laboratories)
